The source of these data is ChEMBL document CHEMBL1142968, “Synthetic anticancer vaccine candidates: rational design of antigenic peptide mimetics that activate tumor-specific T-cells” (2007).

*1 amine or outer side, *2 acyl side, *3 side chain or, on linkers, in order; H or OH if unused. Where a SMILES comes first, the peptide text is derived from it. Side-chain parts run from the residue outwards. [ ]: non-standard residue; d: D form. The star is where a group is joined. X2 = O=C([C@@H]1Cc2c([nH]c3ccccc23)CN1CCN[*:1])[*:2]; X8 = O=C(CN(CCN[*:1])Cc1ccc([N+](=O)[O-])cc1)[*:2]; N(2-Aminoethyl)Gly = O=C(CN(CCN[*:3])[*:1])[*:2]; X7 = O=C(CN(CCN[*:1])CCc1c[nH]c2ccccc12)[*:2]; X4 = O=C([C@@H]1Cc2ccccc2CN1CCN[*:1])[*:2]; X9 = O=C(CN(CCN[*:1])Cc1ccnc2ccccc12)[*:2]; X6 = O=C(CN(CCN[*:1])CCc1ccccc1)[*:2]; X3 = O=C(CN(CCN[*:1])Cc1ccccc1)[*:2]; X1 = O=C(Cc1c[nH]c2ccccc12)*; 3Amb = NCc1cccc(C(=O)O)c1; PhAc = O=C(Cc1ccccc1)*; βAla = NCCC(=O)O

For test [1], the system named is T-cell. Briefly: Stimulation of INFgamma production in 10C10 T cells at 10 uM by flow cytometry. The class given is functional, Homo sapiens. A digest of the protocol: (§1)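 Melan-A/MART-1-specific CD8 clones. T2 cells are pulsed 1 h at 37 °C with 10 µM compound and washed. 2 × 10^5 of them are co-cultured with 10^5 clone cells in RPMI-1640/10% FCS with brefeldin A (10 µg/mL) for 6 h at 37 °C. Cells are fixed in 4% PFA, then saponin-permeabilized and stained with PE anti-IFN-γ (5 µg/mL, 30 min). Flow cytometry on 10^4 events gives the % IFN-γ+ cells and the MFI.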
For orientation: Flow cytometry measures light scatter and fluorescence of single cells or particles in a stream.

For test [2], the system named is T-cell. Briefly: Stimulation of INFgamma production in M77.84 T cells at 10 uM by flow cytometry. The class given is functional, Homo sapiens. A digest of the protocol:
as §1

Test [3] has as its system T-cell. Briefly: Stimulation of INFgamma production in M199.2.7 T cells at 10 uM by flow cytometry. It counts as functional, Homo sapiens. A digest of the protocol:
as §1

For test [4], the system named is T-cell. Briefly: Stimulation of INFgamma production in M199.3.2 T cells at 10 uM by flow cytometry. It counts as functional, Homo sapiens. A digest of the protocol: as §1
Test [5] can be described thus: Stimulation of INFgamma production in MEL1.37 T cells at 10 uM by flow cytometry. The class given is functional, Homo sapiens. In short, it runs like this:
as §1

Test [6] has as its system T-cell. The test can be described thus: Stimulation of INFgamma production in CDM41 ELA1 T cells at 10 uM by flow cytometry. The class given is functional, Homo sapiens. In short, it runs like this: as §1
The subject of test [7] is T-cell. Briefly: Stimulation of INFgamma production in M17.29 ELA1 T cells at 10 uM by flow cytometry. The class given is functional, Homo sapiens. A digest of the protocol:
as §1

Test [8] is filed under the species Homo sapiens. The test can be described thus: Binding affinity to HLA-A2 in TAP-deficient HLA-A2+T2 cells assessed as fluorescence intensity relative to ELA. A digest of the protocol: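 T2 cells (TAP-deficient, HLA-A2+) loaded overnight at 37 °C in serum-free RPMI-1640 with 100 µM compound plus human β2-microglobulin (100 ng/mL). Washed, stained with HLA-A2 mAb HB54 or isotype control (30 min, 4 °C), then PE anti-mouse IgG (30 min); flow cytometry. RFI = specific MFI / control MFI. Value reported as […].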

In test [9] the test system is T-cell. The test can be described thus: Stimulation of INFgamma production in CDM41 T cells at 10 uM by flow cytometry. It counts as functional, Homo sapiens. A digest of the protocol:
as §1

In test [10] the test system is T-cell. Briefly: Stimulation of INFgamma production in M17.29 T cells at 10 uM by flow cytometry. It counts as functional, Homo sapiens. A digest of the protocol: as §1
The test system of test [11] is T-cell. Briefly: Stimulation of INFgamma production in MEL1.38 T cells at 10 uM by flow cytometry. The class given is functional, Homo sapiens.

Regarding `CC[C@H](C)[C@H](NC(=O)CNC(=O)[C@H](Cc1ccc(O)cc1)NC(=O)CNC(=O)[C@H](C)NC(=O)[C@H](CC(C)C)NC(=O)[C@@H](N)CCC(=O)O)C(=O)N[C@@H](CC(C)C)C(=O)N[C@H](C(=O)N[C@H](C(=O)O)C(C)C)[C@@H](C)O`, the Activity in test [1] was 0%; in test [2], 4%; in [3] it was 0%; in [4], 78%; in test [5], 84%; in test [6], 63%. Further, in [7], the Activity came to 32%.

Regarding `CC[C@H](C)[C@H](NC(=O)CNC(=O)[C@H](Cc1ccccc1)NC(=O)CNC(=O)[C@H](C)NC(=O)[C@H](CC(C)C)NC(=O)[C@@H](N)CCC(=O)O)C(=O)N[C@@H](CC(C)C)C(=O)N[C@H](C(=O)N[C@H](C(=O)O)C(C)C)[C@@H](C)O`, the Activity in test [2] was determined as 32%; in test [3], 7%; in [4], 83%; in test [5], 71%; in test [6], 58%; in [7] it was 48%.

For `CC(C)C[C@H](NC(=O)CCN)C(=O)N[C@@H](C)C(=O)NCCN(CCc1c[nH]c2ccccc12)CC(=O)NCc1cccc(C(=O)N[C@@H](CC(C)C)C(=O)N[C@H](C(=O)N[C@H](C(=O)O)C(C)C)[C@@H](C)O)c1` (H-[βAla]LA[X7][3Amb]LTV-OH), the Ratio in [8] worked out at 0.86.

For `CC(C)C[C@H](NC(=O)CCN)C(=O)N[C@@H](C)C(=O)NCCN1Cc2ccccc2C[C@H]1C(=O)NCc1cccc(C(=O)N[C@@H](CC(C)C)C(=O)N[C@H](C(=O)N[C@H](C(=O)O)C(C)C)[C@@H](C)O)c1` (H-[βAla]LA[X4][3Amb]LTV-OH), the Ratio in [8] was 0.64.

In the case of `CC[C@H](C)[C@H](NC(=O)CNC(=O)[C@H](Cc1c[nH]c2ccccc12)NC(=O)CNC(=O)[C@H](C)NC(=O)[C@H](CC(C)C)NC(=O)[C@@H](N)CCC(=O)O)C(=O)N[C@@H](CC(C)C)C(=O)N[C@H](C(=O)N[C@H](C(=O)O)C(C)C)[C@@H](C)O`, the Activity turned out to be 0% in test [1]; 90% in [2]; 15% in [3]; 54% in test [4]; 81% in test [5]; 47% in [6]. Moreover, the Activity in test [7] amounted to 55%.

Regarding `CC[C@H](C)[C@H](NC(=O)CNC(=O)CN(CCNC(=O)[C@H](C)NC(=O)[C@H](CC(C)C)NC(=O)[C@@H](N)CCC(=O)O)Cc1ccc([N+](=O)[O-])cc1)C(=O)N[C@@H](CC(C)C)C(=O)N[C@H](C(=O)N[C@H](C(=O)O)C(C)C)[C@@H](C)O`, the Activity amounted to 0% in test [1]; 0% in [2]; 0% in [3]; 0% in test [4]; 0% in test [5]; 64% in [6]. This compound yielded an Activity in test [7] of 0%. In addition, the Ratio in [8] was 0.85.

On to `CC(C)C[C@H](NC(=O)CCN)C(=O)N[C@@H](C)C(=O)NCCN(CC(=O)NCc1cccc(C(=O)N[C@@H](CC(C)C)C(=O)N[C@H](C(=O)N[C@H](C(=O)O)C(C)C)[C@@H](C)O)c1)Cc1ccc([N+](=O)[O-])cc1` (H-[βAla]LA[X8][3Amb]LTV-OH), for which the Ratio in [8] came out at 0.86.

`CC[C@H](C)[C@H](NCCNC(=O)[C@H](Cc1c[nH]c2ccccc12)NCCNC(=O)[C@H](C)NC(=O)[C@H](CC(C)C)NC(=O)[C@@H](N)CCC(=O)O)C(=O)N[C@@H](CC(C)C)C(=O)N[C@H](C(=O)N[C@H](C(=O)O)C(C)C)[C@@H](C)O`: in test [8], the Ratio amounted to 1.61.

For the compound `CC(C)C[C@H](NC(=O)CCN)C(=O)N[C@@H](C)C(=O)NCCN(CC(=O)NCc1cccc(C(=O)N[C@@H](CC(C)C)C(=O)N[C@H](C(=O)N[C@H](C(=O)O)C(C)C)[C@@H](C)O)c1)Cc1ccnc2ccccc12` (H-[βAla]LA[X9][3Amb]LTV-OH), the Ratio in test [8] was found to be 1.31.

Consider `CC(C)C[C@H](NC(=O)CCN)C(=O)N[C@@H](C)C(=O)NCCN(CC(=O)NCc1cccc(C(=O)N[C@@H](CC(C)C)C(=O)N[C@H](C(=O)N[C@H](C(=O)O)C(C)C)[C@@H](C)O)c1)Cc1ccccc1` (H-[βAla]LA[X3][3Amb]LTV-OH), for which the Ratio in test [8] was determined as 0.95.

Consider `CC[C@H](C)[C@H](NC(=O)CNC(=O)CN(CCNC(=O)[C@H](C)NC(=O)[C@H](CC(C)C)NC(=O)[C@@H](N)CCC(=O)O)Cc1cccc2ccccc12)C(=O)N[C@@H](CC(C)C)C(=O)N[C@H](C(=O)N[C@H](C(=O)O)C(C)C)[C@@H](C)O`, for which the Ratio in [8] was 0.7.

`CC[C@H](C)[C@H](NC(=O)CNC(=O)CN(CCNC(=O)[C@H](C)NC(=O)[C@H](CC(C)C)NC(=O)[C@@H](N)CCC(=O)O)CC1CCCCC1)C(=O)N[C@@H](CC(C)C)C(=O)N[C@H](C(=O)N[C@H](C(=O)O)C(C)C)[C@@H](C)O`: the Ratio in [8] is 0.86.

As for `CC[C@H](C)[C@H](NC(=O)CNC(=O)CN(CCNC(=O)[C@H](C)NC(=O)[C@H](CC(C)C)NC(=O)CCN)Cc1ccccc1)C(=O)N[C@@H](CC(C)C)C(=O)N[C@H](C(=O)N[C@H](C(=O)O)C(C)C)[C@@H](C)O`, the Ratio in test [8] turned out to be 0.96.

As to `CC(C)C[C@H](NC(=O)CCN)C(=O)N[C@@H](C)C(=O)NCCN(CCc1ccccc1)CC(=O)NCc1cccc(C(=O)N[C@@H](CC(C)C)C(=O)N[C@H](C(=O)N[C@H](C(=O)O)C(C)C)[C@@H](C)O)c1` (H-[βAla]LA[X6][3Amb]LTV-OH), the Ratio in test [8] came out at 0.25.

With `CC[C@H](C)[C@H](NCCNC(=O)[C@H](Cc1ccc(O)cc1)NCCNC(=O)[C@H](C)NC(=O)[C@H](CC(C)C)NC(=O)[C@@H](N)CCC(=O)O)C(=O)N[C@@H](CC(C)C)C(=O)N[C@H](C(=O)N[C@H](C(=O)O)C(C)C)[C@@H](C)O`, the Ratio in [8] worked out at 1.71.

As to `CC[C@H](C)[C@H](NC(=O)CNC(=O)CN(CCNC(=O)[C@H](C)NC(=O)[C@H](CC(C)C)NC(=O)[C@@H](N)CCC(=O)O)Cc1ccc(O)cc1)C(=O)N[C@@H](CC(C)C)C(=O)N[C@H](C(=O)N[C@H](C(=O)O)C(C)C)[C@@H](C)O`, the Activity was determined as 0% in test [1]; 0% in test [2]; 0% in test [3]; 0% in test [4]; 0% in [5]; 46% in [6]. Moreover, the Activity in [7] turned out to be 0%. The Ratio in test [8] came out at 0.83.

On to `CC[C@H](C)[C@H](NC(=O)CNC(=O)CN(CCNC(=O)[C@H](C)NC(=O)[C@H](CC(C)C)NC(=O)[C@@H](N)CCC(=O)O)Cc1ccnc2ccccc12)C(=O)N[C@@H](CC(C)C)C(=O)N[C@H](C(=O)N[C@H](C(=O)O)C(C)C)[C@@H](C)O`, for which the Activity in test [1] is 0%; in test [2] it was 0%; in [3] it was 0%; in [4], 0%; in [5], 3%; in test [6] it was 69%. In addition, the Activity in test [7] was found to be 0%. In test [8], the Ratio was determined as 0.79.

Take `CC(C)C[C@H](NC(=O)CCN)C(=O)N[C@@H](C)C(=O)NCCN(CC(=O)NCc1cccc(C(=O)N[C@@H](CC(C)C)C(=O)N[C@H](C(=O)N[C@H](C(=O)O)C(C)C)[C@@H](C)O)c1)C(=O)Cc1c[nH]c2ccccc12` (X1-[N(2-Aminoethyl)Gly]([Ala-Leu-βAla])[3Amb]LTV-OH): the Activity in test [9] is 31%; in test [10], 27%; in test [1], 0%; in test [11], 44%; in test [2], 12%; in test [3], 25%. The compound further came in with an Activity in [5] of 89%. Moreover, in test [8], the Ratio amounted to 1.02.

As for `CC(C)C[C@H](NC(=O)CCN)C(=O)N[C@@H](C)C(=O)NCCN1Cc2[nH]c3ccccc3c2C[C@H]1C(=O)NCc1cccc(C(=O)N[C@@H](CC(C)C)C(=O)N[C@H](C(=O)N[C@H](C(=O)O)C(C)C)[C@@H](C)O)c1` (H-[βAla]LA[X2][3Amb]LTV-OH), the Ratio in test [8] turned out to be 0.81.

As for `CC[C@H](C)[C@H](NC(=O)CNC(=O)CN(CCNC(=O)[C@H](C)NC(=O)[C@H](CC(C)C)NC(=O)[C@@H](N)CCC(=O)O)Cc1ccccc1)C(=O)N[C@@H](CC(C)C)C(=O)N[C@H](C(=O)N[C@H](C(=O)O)C(C)C)[C@@H](C)O`, the Ratio in test [8] came to 0.9.

Consider `CC(C)C[C@H](NC(=O)CCN)C(=O)N[C@@H](C)C(=O)NCCN(CC(=O)NCc1cccc(C(=O)N[C@@H](CC(C)C)C(=O)N[C@H](C(=O)N[C@H](C(=O)O)C(C)C)[C@@H](C)O)c1)C(=O)Cc1ccccc1` (PhAc-[N(2-Aminoethyl)Gly]([Ala-Leu-βAla])[3Amb]LTV-OH), for which, in [8], the Ratio is 0.54.
